Diaphorase inh: counter-screen for diaphorase-based assays: diaphorase inhibitors and chemical oxidizers. diaphorase resazurin-to-resorufin fluorescence, NADH, 16 min; bacterial (C. kluyveri) enzyme, not human. inhibition, % at 20 µM. 0.69% of 190,000 active;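 active = primary screen inhibition at 20 µM above a set limit, cut at about 50% in these data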;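 note: plate controls were DMSO with full reaction for no effect and wells lacking NADH for full effect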
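material = Clostridium kluyveri diaphorase enzyme | amount = 0.14 U/mL diaphorase, enzyme working solution | schedule = incubation 16 min, room temperature | detection = fluorescence of resorufin formed from resazurin, Ex 544/Em 590 nm | benchmarks = positive control minus NADH, DMSO neutral control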
HKDC1 inhibitor: inhibitors of human hexokinase HKDC1. 0.16% of 340,000 active. inhibition, % at 20 µM. recombinant HKDC1, G6PDH/diaphorase resazurin coupled fluorescence. Q2TB90. AID 493160;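 active = inhibition above about 35% when tested at 20 µM, limit read from the data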;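 note: plate controls were DMSO wells with enzyme for no effect and DMSO wells lacking enzyme for full effect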
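test system = in-house recombinant HK5 (HKDC1) enzyme | amount = HKDC1 at 5 µg/mL | control set = DMSO-enzyme wells negative, buffer-substituted wells positive | compound = one dose of 20 µM, 1% DMSO | schedule = reaction time 90 min, room temperature, protected from light | technique = resorufin fluorescence at 613 nm | reagent = glucose with 1 mM ATP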
PfGluPho inh: PfG6PD (Plasmodium falciparum) enzyme inhibition | PfGluPho enzyme, NADPH resazurin-diaphorase fluorescence | inhibition, % at 20 µM | 0.78% of 350,000 active | AID 504690;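 active = inhibition reaching at least a set limit at 20 µM in the primary screen, cut at about 59% in these data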;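 note: 0% = DMSO wells with substrate and 100% = DMSO wells lacking glucose-6-phosphate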
G6PDH CS: counter-screen for G6PDH assay hits: L. mesenteroides G6PDH inhibition; Purified L. mesenteroides G6PDH, diaphorase/resazurin coupled fluorescence, 45 min; inhibition, % at 5 µM; 0.12% of 200,000 active; AID 1020; in the data active = inhibition above about 50%
Tb hexokinase: blocks Trypanosoma brucei hexokinase 1 activity. recombinant TbHK1, G6PDH-coupled NADH A340. inhibition, % at 10 µM. 0.11% of 220,000 active;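 active = inhibition of 50% or more in the single-dose primary screen; inactive = inhibition below 50%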
Active calls of the source: *. An excerpt weighted towards active compounds, which were near 1.2% of everything screened.

How did O=C(/C=C/Nc1ccc(S(=O)(=O)Nc2ncccn2)cc1)c1ccc2ccccc2c1 do in these assays?
HKDC1 inhibitor: -5.7; PfGluPho inh: 1.1; Tb hexokinase: -5.9

How did O=C(NCCc1ccc(C(F)(F)F)cc1)C1CCC(=O)N(CCCN2CCCC2=O)C1 (stereo not drawn) do in these assays?
HKDC1 inhibitor: -5.3; PfGluPho inh: -5.5

Results for O=C(O)CCCNc1cc(N2CCC3(CC2)OCCO3)c2noc3c2c1C(=O)c1ccccc1-3 ?
Diaphorase inh: 50.1*; G6PDH CS: 38.7; Tb hexokinase: 1.5

Results for COc1cc(C(=S)N2CCN(c3ccccc3Cl)CC2)cc(O)c1O ?
Diaphorase inh: 61.4*; HKDC1 inhibitor: -0.2; PfGluPho inh: 26.1; G6PDH CS: 10.7; Tb hexokinase: 6.0

Results for CC(C)CN(C(=O)C(C)N1C(=O)c2ccccc2C1=O)c1c(N)n(Cc2ccccc2)c(=O)[nH]c1=O (stereo not drawn) ?
HKDC1 inhibitor: 3.6; PfGluPho inh: 9.4

Results for O=C(Nc1cccn(Cc2c(Cl)cccc2Cl)c1=O)c1c(Cl)cccc1Cl ?
Diaphorase inh: 32.4; HKDC1 inhibitor: 1.5; PfGluPho inh: 9.4; G6PDH CS: 3.3; Tb hexokinase: 2.9

How did O=[N+]([O-])c1c(NCCO)cc(N2CCC3(CC2)OCCO3)c2nonc12 do in these assays?
Diaphorase inh: 55.4*; HKDC1 inhibitor: -2.7; PfGluPho inh: -0.8; G6PDH CS: 23.3; Tb hexokinase: -13.5

How did CN(C)c1ccc(C=Nc2ccccc2)cc1 do in these assays?
Diaphorase inh: -7.2; HKDC1 inhibitor: -5.0; PfGluPho inh: -18.7; G6PDH CS: 5.8; Tb hexokinase: -4.8

What do the screens show for `C=CCOc1c(Br)cc(CNc2ccc(NC(=O)C(C)C)c(OC)c2)cc1OCC`?
Diaphorase inh: 34.5; HKDC1 inhibitor: 5.4; PfGluPho inh: 60.0*; G6PDH CS: 26.1; Tb hexokinase: -12.4

Results for COc1cc(C(=O)N(C)CC2CCN(CCc3cccc(C(F)(F)F)c3)CC2)ccc1C ?
HKDC1 inhibitor: -5.6; PfGluPho inh: 1.2

What do the screens show for `Cc1ccc(C2=NC(=O)/C(=C/c3cc(O)c(O)c(Br)c3)S2)cc1`?
Diaphorase inh: 81.4*; HKDC1 inhibitor: 27.0; PfGluPho inh: 27.1; G6PDH CS: 3.8; Tb hexokinase: 11.5

Results for COc1ccc(C(=O)N2CCSC2=S)cc1OC ?
Diaphorase inh: 1.7; HKDC1 inhibitor: -3.3; PfGluPho inh: -9.6; G6PDH CS: 5.3; Tb hexokinase: -5.8

How did Cc1ccc2cc(C(c3nnnn3C(C)(C)C)N3CCCCCC3)c(=O)[nH]c2c1 (stereo not drawn) do in these assays?
Diaphorase inh: 51.8*; HKDC1 inhibitor: -6.7; PfGluPho inh: -1.5; G6PDH CS: 14.8; Tb hexokinase: -11.7

Results for Cc1ccc2sc(NNC(=O)c3cc(=O)c4ccccc4o3)nc2c1C ?
Diaphorase inh: 57.6*; HKDC1 inhibitor: -20.6; PfGluPho inh: 4.5; G6PDH CS: 8.4; Tb hexokinase: -10.6

How did CCc1c(C)c(C#N)c2nc3ccccc3n2c1NCCN(C)C do in these assays?
Diaphorase inh: 6.9; HKDC1 inhibitor: -10.8; PfGluPho inh: -0.4; G6PDH CS: -12.5; Tb hexokinase: -6.1

What do the screens show for `CC(C)c1ccc(C2CC(=O)N3CN(C)CSC3=C2C#N)cc1` (stereo not drawn)?
Diaphorase inh: 35.9; HKDC1 inhibitor: 27.1; PfGluPho inh: 86.5*; G6PDH CS: 19.4; Tb hexokinase: -11.2

How did O=C(NCCCn1ccnc1)C1CC2CCC1C2 (stereo not drawn) do in these assays?
Diaphorase inh: 5.3; HKDC1 inhibitor: -4.2; PfGluPho inh: 2.2; G6PDH CS: -4.1; Tb hexokinase: -4.7

Results for CCN(CC)c1ccc(N=Cc2ccccc2[N+](=O)[O-])cc1 ?
Diaphorase inh: 37.6; HKDC1 inhibitor: 2.3; PfGluPho inh: 56.2; G6PDH CS: 3.5; Tb hexokinase: 4.5

How did COc1ccc(S(=O)(=O)N2CCN(c3ccc4nnc(-c5ccccc5)n4n3)CC2)cc1 do in these assays?
Diaphorase inh: 52.8*; HKDC1 inhibitor: 14.1; PfGluPho inh: 24.7; G6PDH CS: 6.0; Tb hexokinase: -27.5

How did CC1(C)Cc2c(sc(NC(=O)C(=O)NCCCN3CCOCC3)c2C#N)CO1 do in these assays?
HKDC1 inhibitor: -4.3; PfGluPho inh: 23.1

How did c1ccc2c(c1)nnn2Cc1nnc2sc(-c3ccc4c(c3)OCCO4)nn12 do in these assays?
Diaphorase inh: 12.6; HKDC1 inhibitor: -5.1; PfGluPho inh: 51.1; G6PDH CS: -18.3; Tb hexokinase: -2.0

Results for CCOc1ccc(-c2csc(/C(C#N)=C\c3ccc(O)c([N+](=O)[O-])c3)n2)cc1 ?
Diaphorase inh: 86.8*; HKDC1 inhibitor: -8.1; PfGluPho inh: -4.0; G6PDH CS: 11.6; Tb hexokinase: 15.9

How did Cc1cc([N+](=O)[O-])ccc1NC(=O)CSc1nncn1-c1cccnc1 do in these assays?
HKDC1 inhibitor: -7.4; PfGluPho inh: 7.6

Results for O=C(CN1CCN(C(=O)c2cncn2-c2ccccc2)CC1)Nc1ccccc1Cl ?
HKDC1 inhibitor: 1.6; PfGluPho inh: -10.2

Source: PubChem BioAssay (several laboratories)
